From ChEMBL document CHEMBL4376884, “Toward a Rational Design of Polyamine-Based Zinc-Chelating Agents for Cancer Therapies” (J Med Chem, 2020) come the findings set out here.

For assay [1], the system named is PC-3. The assay is described as follows: Induction of cellular senescence in human PC3 cells assessed as increase in nuclear size at 10 uM incubated for 24 hrs by phase contrast microscopy. Format: functional, cell-based. The method, boiled down: (§1)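 LN229 and PC3 cells, 12×10^4 per well in 6-well plates, treated with 10 µM compound for 24 h. Senescence-associated β-gal staining: fixed in 2% formaldehyde/0.2% glutaraldehyde for 10 min at RT, stained with 1 mg/mL X-gal at 37 °C for 24 h without CO2. Blue cells counted in at least 10 fields at 10x and given as percent of total; four independent experiments. Morphology viewed by phase contrast at ×100.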

Assay [2] is described as follows: Metal chelating activity assessed as Zn2+-compound complex formation by measuring stability constant for ZnL(OH) using pre-Zn2+-complexed compound (ZnL) in 0.15M NaCl and hydroalcoholic solutions (H2O/EtOH 70:30) at 298.1K by potentiometric titration analysis. The method in brief: (§2)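 Glass-electrode potentiometric titration with an Ag/AgCl reference in saturated KCl. The electrode was calibrated as an [H+] probe against standardized HCl with CO₂-free NaOH, using Gran's method (pKw 13.73(1)). Range was pH 2.0–11.0, with metal and ligand at 1×10⁻³ to 5×10⁻³ M in 1:1 ratio. At least two curves per compound were merged and fitted with HYPERQUAD.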

Assay [3] deals with LN-229. As to the kind of experiment: Antiproliferative activity against human LN229 cells assessed as reduction in cell viability incubated for 48 hrs by cell titer-glo assay. Format: functional, cell-based. Conditions: LN-229, 48 h. The method in brief:
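Dose-response: cells plated, treated 24 h later for 48 h, then ATP measured by CellTiter-Glo luminescence. IC50 given as mean ± SD from three independent experiments, each in triplicate. Fibroblasts came from individuals. Cells were kept in RPMI or DMEM with 10% heat-inactivated FBS and penicillin/streptomycin at 37 °C, 5% CO2.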
(In general: ATP-based viability assays read luminescence as a measure of living cells.)

Assay [4] deals with PC-3. As to the kind of experiment: Induction of cell morphological changes in human PC3 cells assessed as random membrane blebbing at 10 uM incubated for 24 to 48 hrs by phase contrast microscopy. Format: functional, cell-based. The method in brief:
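LN229 and PC3 cells exposed to 10 µM compound for the indicated time-points, then imaged live by phase-contrast microscopy for morphology.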

The test system of assay [5] is LN-229. As to the kind of experiment: Metal chelating activity in human LN229 cells assessed as decrease in intracellular concentration of labile zinc ions by measuring reduction in zinquin-Zn2+ complex formation incubated for 12 hrs followed by incubation with fluorophore-zinquin for 30 mins by spectrofluorometric analysis. Format: cell-based. The method, boiled down: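 LN229 cells were treated 12 h, trypsinized, pelleted and checked by Trypan Blue. Then 6x10⁶ cells in 1 mL PBS were loaded with Zinquin 25 μM for 30 min at 37 °C in the dark. Fluorescence was read at ex 370/em 475 nm with a 400–600 nm scan, normalized to cell number, untreated set to 100; four independent experiments.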

In assay [6] the test system is Granta-519. The assay is described as follows: Induction of apoptosis in human GRANTA-519 cells assessed as increase in caspase-3/7 activation at 10 uM incubated for 48 hrs by luminometric caspase-glo 3/7 assay. Format: functional, cell-based. The method, boiled down: (§3)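 Cells in RPMI or DMEM with 10% heat-inactivated FBS and penicillin/streptomycin, 37 °C, 5% CO2, treated with 10 µM compound for 48 h. Caspase-3 and caspase-7 activity read by luminescent Caspase-Glo 3/7 assay, reported as fold induction over untreated cells; mean ± SD of three independent experiments, each in triplicate.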

For assay [7], the system named is Granta-519. The assay is described as follows: Antiproliferative activity against human GRANTA-519 cells assessed as reduction in cell viability at 10 uM incubated for 48 hrs by cell titer-glo assay. Format: functional, cell-based. The method, boiled down: (§4)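 Cells plated and treated 24 h later with 10 µM compound for 48 h; viable cells quantified by CellTiter-Glo ATP luminescence. Expressed as percentage of viable cells relative to untreated; mean ± SD of three independent experiments, each in triplicate.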

The subject of assay [8] is PC-3. The assay is described as follows: Induction of apoptosis in human PC3 cells assessed as necrotic cells at 10 uM incubated for 24 hrs by annexin V-FITC and propidium iodide staining based flow cytometry analysis (reference value: 0.30 %). Format: functional. A general note: A flow cytometer gives signals particle by particle.
Assay [9] is described as follows: Metal chelating activity assessed as Zn2+-compound complex formation by measuring stability constant for ZnL in 0.15M NaCl and hydroalcoholic solutions (H2O/EtOH 70:30) at 298.1K by potentiometric titration analysis. The method in brief: as §2
In assay [10] the test system is PC-3. As to the kind of experiment: Induction of apoptosis in human PC3 cells assessed as late apoptotic cells at 10 uM incubated for 24 hrs by annexin V-FITC and propidium iodide staining based flow cytometry analysis (reference value: 0.52 %). Format: functional.
The next assay deals with Z-138. As to the kind of experiment: Antiproliferative activity against human Z138 cells assessed as reduction in cell viability at 10 uM incubated for 48 hrs by cell titer-glo assay. Format: functional, cell-based. The method, boiled down: as §4
A short description of assay [11]: Metal chelating activity assessed as Zn2+-compound complex formation by measuring stability constant for ZnL(OH) in 0.15M NaCl and hydroalcoholic solutions (H2O/EtOH 70:30) at 298.1K by potentiometric titration analysis. The method, boiled down:
as §2

The subject of a further assay is U-87 MG. As to the kind of experiment: Induction of apoptosis in human U87MG cells assessed as increase in caspase-3/7 activation at 10 uM incubated for 48 hrs by luminometric caspase-glo 3/7 assay. Format: functional, cell-based. The note with it: U-87MG ATCC. The method, boiled down:
as §3

Assay [12] has as its system LN-229. As to the kind of experiment: Induction of cellular senescence in human LN229 cells assessed as flattened cells at 10 uM incubated for 24 hrs by phase contrast microscopy. Format: functional, cell-based. The method, boiled down: as §1
Assay [13] relates to PC-3. The assay is described as follows: Cell cycle arrest in human PC3 cells assessed as cell accumulation at G1 phase at 10 uM incubated for 24 hrs by propidium iodide staining based flow cytometry analysis relative to control. Format: functional.
Assay [14] deals with PC-3. As to the kind of experiment: Antiproliferative activity against human PC3 cells assessed as reduction in cell viability at 10 uM incubated for 48 hrs in presence of Zn2+ ion by MTT assay. Format: functional, cell-based. The method in brief: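 LN229 and PC3 cells plated, then 24 h later given 10 µM compound with or without 15 µM ZnCl2, CuCl2, FeCl2 or FeCl3 for 48 h. Medium replaced, MTT (12 mM solution) added for 4 h, formazan dissolved in DMSO, absorbance read at 540 nm. Percent viable versus untreated; mean ± SD of three experiments in triplicate.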
On the technique in general: Formazan colour is commonly taken as a measure of viable cells.

Assay [15] is described as follows: Metal chelating activity assessed as Zn2+-compound complex formation by measuring stability constant for ZnL(OH) in 0.15M NaCl at 298.1K by potentiometric titration analysis. The method, boiled down:
as §2

Assay [16] in a line: Metal chelating activity assessed as Zn2+-compound complex formation by measuring stability constant for ZnHL using pre-Zn2+-complexed compound (ZnL) in 0.15M NaCl at 298.1K by potentiometric titration analysis. The method, boiled down:
as §2

The nature of assay [17]: Metal chelating activity assessed as Zn2+-compound complex formation by measuring stability constant for ZnL(OH) using pre-Zn2+-complexed compound (ZnL) in 0.15M NaCl at 298.1K by potentiometric titration analysis. The method in brief: as §2
A short description of assay [18]: Metal chelating activity assessed as Zn2+-compound complex formation by measuring stability constant for ZnL in 0.15M NaCl at 298.1K by potentiometric titration analysis. The method in brief: as §2
Assay [19] in a line: Metal chelating activity assessed as Zn2+-compound complex formation by measuring stability constant for ZnHL in 0.15M NaCl at 298.1K by potentiometric titration analysis. The method, boiled down:
as §2

Calls of active or inactive are those of the source. The rule behind the calls is not given here.

As usually defined, the IC50 is the point on the concentration scale where inhibition reaches its midpoint. In the case of `CN(CCNCc1ccccn1)CCNCc1ccccn1`, the outcome in the assay with PC-3 [1], with PC-3 [4], in the assay with Granta-519 [6], with Granta-519 [7], in the assay with Z-138 and in the assay on U-87 MG was Active. In the assay with LN-229 [12], the outcome was Active. The figures for the log K in assay [2], in assay [9] and in assay [11] were -10.6, 13.4 and 2.81, respectively. Besides, the 50% inhibitory concentration (IC50) in the assay with LN-229 [3] came out at 6.84 µM. In addition, the Activity entry in the assay on LN-229 [5] was “Dose-dependent effect”; in the assay on PC-3 [8], 1.78%; in the assay with PC-3 [10], 2.13%; with PC-3 [13] it was 71.1%. In the assay with PC-3 [14], the result was inactive.

`c1ccc(CNCCN(CCNCc2ccccn2)Cc2ccc3ccccc3c2)nc1`: the outcome in the assay with PC-3 [1], in the assay with PC-3 [4], in the assay on Granta-519 [6], with Granta-519 [7], in the assay with Z-138 and in the assay with U-87 MG was Active. The result in the assay with LN-229 [12] was Active. The log K is 2.25 in [15]; 3.65 in assay [16]; -10.8 in [17]; 13 in [18]; 16.7 in assay [19]. Also, in the assay on LN-229 [3], the IC50 worked out at 6.3 µM. In addition, the Activity entry with LN-229 [5] was “Dose-dependent effect”; with PC-3 [8], 1.53%; in the assay with PC-3 [10] it was 2.17%; in the assay on PC-3 [13], 73.7%. In addition, the result with PC-3 [14] was inactive.
